Experimental data collected from several papers.
Compare with care: the assays were run in different laboratories.
Target: BMP-2-inducible protein kinase (BMP2K, Homo sapiens, UniProt Q9NSY1)

effect on | mode | technique | concentration | endpoint | result | Compound
cell-free assay | – | – | 1 µM | remaining signal | 17% | C[C@H]1CC[C@H](n2c3cnccc3c3cnc(Nc4ccc5c(n4)CCN(C(=O)CO)C5)nc32)CC1
binding | – | competition with immobilised ligand | 0.5 µM | remaining binding | 98% | CCCCC(=O)Nc1ccc(-c2ccc3ncn(CCC)c(=O)c3c2)cn1
enzyme activity | inhibitor | – | 1 µM | inhibition | 26% | CC#CC(=O)N1CCC[C@H]1c1nc(-c2ccc(C(=O)Nc3ccccn3)cc2)c2c(N)nccn12
binding | – | competition with immobilised ligand | 1 µM | remaining binding | 79% | CNS(=O)(=O)c1ccc(Nc2ncc(C(F)(F)F)c(N3CCC[C@](C)(O)C3)n2)c(C)c1
enzyme activity | inhibitor | – | 1 µM | inhibition | 17% | C=CC(=O)N1CCC[C@@H](n2nc(-c3ccc(Oc4ccccc4)cc3)c3c(N)ncnc32)C1
binding | – | competition with immobilised ligand | 1 µM | remaining binding | 99% | C[C@]1(O)CCCN(c2nc(Nc3ccc(S(=O)(=O)N[C@H]4CC[C@H](CN5CCN(c6ccc(C7CCC(=O)NC7=O)cc6F)CC5)CC4)cc3Cl)ncc2C(F)(F)F)C1 (some centres unmarked)
binding | – | – | 1 µM | remaining binding | 105% | COc1ccc2oc(-c3ccc4nc(N)oc4c3)c/c(=N\c3ccccc3NC(=O)CCN)c2c1
binding | – | – | 1 µM | remaining binding | 76% | COc1ccc2[nH]c3c4[nH]c5ccc(OC)cc5c4c4c(c3c2c1)C(=O)NC4=O
